Legend:
BamL [1] = molecular target: T1, BamL (Bacillus velezensis, UniProt D3VMM1); test: ITC binding assay with BamL; conditions: for Kd: BamL
T1 sequence (D3VMM1 1-270): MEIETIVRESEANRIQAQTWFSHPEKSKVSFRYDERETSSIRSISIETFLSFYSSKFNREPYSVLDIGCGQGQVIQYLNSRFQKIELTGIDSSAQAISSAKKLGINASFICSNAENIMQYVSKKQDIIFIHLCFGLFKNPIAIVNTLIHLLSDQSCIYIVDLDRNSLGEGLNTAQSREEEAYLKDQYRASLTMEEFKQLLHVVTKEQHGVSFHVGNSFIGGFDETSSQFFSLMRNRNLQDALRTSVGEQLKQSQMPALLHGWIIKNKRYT
Outline: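 Test compounds were titrated with BamL by isothermal titration calorimetry. The binding isotherms were fitted to give Kd and thermodynamic binding parameters. The same titration was applied to a minimal arginine amide ligand.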

BamL [2] = molecular target: T1, BamL; test: BamL methylation assay, ESI-MS endpoint / LC-MS; type: biochemical; conditions: for conversion into dimethylated product / dimethylation by BamL: condition A: 16 h endpoint assay, BamL in the presence of SAM, ESI-MS/HRMS and LC-MS
Outline: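 Test compounds were incubated with BamL and scored as substrates by conversion of starting material. Two conditions were used: a standard assay, and a more stringent 1 h assay (condition B) with lower enzyme and substrate concentrations for finer resolution of substrate efficiency.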

BamL [3] = molecular target: T1, BamL; conditions: cited from earlier work; for processing by BamL: Arg-containing tetrapeptides as substrate mimics
Bacillus anthracis = conditions: against Bacillus anthracis; ref 1b; cited from earlier work

## C=CCOC(=O)c1csc([C@@H](N)CCCNC(=N)N)n1 [compound 2]
BamL [1]
  Kd: 2.2 µM
BamL [1]; addition of a single thiazole to Arg-NH2
  increase in affinity for BamL versus 17 (2 vs. 17): two orders of magnitude
BamL [2]
  conversion into dimethylated product: left detectable levels of unconverted starting material
  dimethylation by BamL: dimethylated by BamL

## CCOC(=O)c1csc(-c2nc(-c3csc([C@@H](N)CCCNC(=N)N)n3)oc2C)n1 [compound 3]
BamL [1]
  affinity for BamL relative to monoazole 2: marginally higher affinity
  Kd: 1.7 µM
BamL [1]; analysis of Gibbs free energy terms, 3 compared to 2
  thermodynamic origin of stronger interaction compared to 2: primarily entropically driven
BamL [2]; 3 compared to 2, differences in affinity not solely responsible
  processing by BamL compared to 2: enhanced processing
BamL [2]
  conversion into dimethylated product: full conversion
  dimethylation by BamL: dimethylated by BamL
BamL [2]; condition B: more stringent 1 h assay, lower concentrations of enzyme and substrate, ESI-MS
  conversion into dimethylated product (reaction completeness): nearly complete
BamL [2]; three azole rings compared with one azole, conditions A and B
  reaction efficiency with BamL: reaction efficiency increases substantially

## RAAA
BamL [3]
  processing by BamL: unprocessed by BamL

## plantazolicin [PZN]
Bacillus anthracis
  antibacterial action: highly discriminating antibacterial action against Bacillus anthracis

## N=C(N)NCCC[C@H](N)C(N)=O [compound 17, Arg-NH2]
BamL [3]
  conversion to (CH3)2-Arg-NH2 by BamL: inefficiently converted

## RGGG
BamL [3]
  processing by BamL: unprocessed by BamL

From PMC3836752 (Organic letters, 2013)
